Test results from PMC4463842 (Molecular Medicine Reports, 2015).

Experiments:
[1] = biological target: peptide-HLA-A*0201 complex (Homo sapiens, UniProt P04439, D140Y/D185E/D98H/E176V/E277Q/G131W/G231S/I119V/I121R/I166T/I218V/L300P/L318F/N151K/N90K/P208A/P217A/Q86G/Q94H/R138H/R169H/T345S); assay: BFA decay assay; assay type: binding; details: T2 cells loaded with 100 µM peptide, 37°C, time required for 50% reduction of the MFI value recorded at time 0
[2] = test system: MCF-7 cells (HLA-A*0201+, EPS8+); assay: LDH release cytotoxicity assay of peptide-specific CTLs; assay type: cell-based, human; details: effector to target cell ratio 100:1, CTLs induced with peptide 10 µg/ml
Outline: (§1)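 Effectors were CTLs from donor PBMCs after three rounds of peptide stimulation over 3 weeks. Targets were plated at 5,000/well at E:T 100:1, spun 250 × g 4 min, then co-cultured 4–6 h at 37°C, 5% CO2, in phenol red-free medium with 5% FBS. Supernatant LDH gave %cytotoxicity = (experimental − effector spontaneous − target spontaneous)/(target maximum − target spontaneous) ×100. Triplicate wells, three repeats.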

[3] = test system: T2 cells pulsed with corresponding peptides; assay: as above; assay type: cell-based, human; details: effector to target cell ratio 100:1
Outline: as §1

| Sequence | DC50 [1] | average lysis rate of MCF-7 cells ([2]; donor 1) | average lysis rate of MCF-7 cells ([2]; donor 2) | lysis rate of T2 cells loaded with the corresponding peptide ([3]; donor 1) | lysis rate of T2 cells loaded with the corresponding peptide ([3]; donor 2) |
| --- | --- | --- | --- | --- | --- |
| QLAESVANV [Peptide 455] | >8 h | – | – | – | – |
| FLFTPLNMV [Peptide 360] | >8 h | – | – | – | – |
| KLLDAKGKV [Peptide 92] | – | 51.28±1.54% | 54.22±3.01% | 45.41±4.16% | 35.23±1.50% |
| ILDDIEFFI [Peptide 276] | 6 to 8 h | – | – | – | – |
